Experimental data published in ChEMBL document CHEMBL1134661, “N-Benzylpolyamines as vectors of boron and fluorine for cancer therapy and imaging: synthesis and biological evaluation” (J Med Chem, 2001).
Where “and” joins values, the source holds several entries; their conditions need not be identical. Equal values may be shown once.

Key:
[1] = system: CHO; experiment: Compound was tested for accumulation in CHO cells by HPLC at 250 uM dose; type: functional, Cricetulus griseus
Outline: (§1)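 CHO or polyamine-transport-deficient CHO-MG cells (proline 2 µg/mL added for CHO-MG), RPMI 1640 with 10% FCS, 37 °C, 5% CO2; seeded at 5 × 10⁴ cells/mL, derivative added 24 h later for 24 h; trypsin/EDTA harvest, three PBS washes, sonication in 0.2 N perchloric acid; derivative measured by ion-pair reversed-phase HPLC with o-phthalaldehyde/N-acetylcysteine fluorescence; per mg protein (Folin); mean ± SD.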

[2] = system: 3LL cell line; experiment: accumulation of compound in 3LL cells was measured with DFMO by HPLC at 50 uM dose; type: functional, Mus musculus
Outline: (§2)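 3LL cells exposed 24 h to derivative, BSH or BPA, with or without prior 24 h incubation with 5 mM DFMO; intracellular drug measured by ion-pair reversed-phase HPLC with o-phthalaldehyde fluorescence, or cellular boron by ICP-AES, per mg protein; mean ± SD; Student's t-test, p < 0.01.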

[3] = system: 3LL cell line; experiment: accumulation of compound in 3LL cells was measured without DFMO by HPLC at 50 uM dose; type: functional, Mus musculus; outline: as §2
[4] = system: 3LL cell line; experiment: Effect on the growth of 3LL cells was evaluated using an MTT assay at 48 hour incubation; type: functional, cell-based; conditions: Mus musculus
[5] = system: 3LL cell line; experiment: accumulation of compound in 3LL cells was measured with DFMO by HPLC at 250 uM dose; type: functional, Mus musculus; outline: as §2
[6] = system: 3LL cell line; experiment: spermidine levels in 3LL cells after the treatment of 50 uM of Compound; type: functional, cell-based; conditions: Mus musculus
Outline: (§3)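 3LL cells incubated 24 h with derivative, some after 24 h pretreatment with 5 mM DFMO; perchloric acid extracts analyzed for putrescine, spermidine and spermine by ion-pair reversed-phase HPLC with o-phthalaldehyde post-column fluorescence, normalized to protein (Folin); mean ± SD.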

[7] = Compound was tested for accumulation of (50 uM) boronated polyamines in murine B16 melanoma cells; type: functional
Outline: (§4)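 Rat C6, human U251 glioblastoma or murine B16 melanoma cells exposed 24 h to 50 µM boron-containing derivative, either directly or after 24 h preincubation with 5 mM DFMO; washed cells sonicated in 0.2 N perchloric acid, derivative quantified by ion-pair reversed-phase HPLC with o-phthalaldehyde fluorescence detection, normalized to protein; mean ± SD.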

[8] = target: Nucleic Acid; experiment: (§5) DNA binding affinity (conc to decrease the fluorescence of the ethidium bromide-DNA complex by 50%); type: nucleic-acid assay
[9] = system: 3LL cell line; experiment: Effect on the growth of 3LL cells was evaluated using an MTT assay at 72 hour incubation; type: functional, cell-based; conditions: Mus musculus
[10] = Compound was tested for accumulation of (50 uM) boronated polyamines in rat C6 glioblastoma cells; type: functional; outline: as §4
[11] = system: 3LL cell line; experiment: accumulation of compound in 3LL cells was measured with DFMO by ICP-AES at 50 uM dose; type: functional, Mus musculus; outline: as §2
[12] = system: 3LL cell line; experiment: Effect on the growth of 3LL cells by DFMO pretreatment at 48 hr incubation; type: functional, cell-based; conditions: Mus musculus
Outline: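 3LL cells given 5 mM DFMO 24 h after seeding for a 24 h preincubation, then 48 h with spermidine or derivative; MTT readout; growth expressed relative to cells treated with DFMO only; mean ± SEM.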

[13] = system: 3LL cell line; experiment: accumulation of compound in 3LL cells was measured without DFMO by ICP-AES at 50 uM dose; type: functional, Mus musculus; outline: as §2
[14] = system: 3LL cell line; experiment: spermine levels in 3LL cells after the treatment of 50 uM of Compound; type: functional, cell-based; conditions: Mus musculus; outline: as §3
[15] = system: CHO-MG; experiment: Compound was tested for accumulation in CHO-MG cells by HPLC at 250 uM dose; type: functional, Cricetulus griseus; outline: as §1
[16] = system: 3LL cell line; experiment: accumulation of compound in 3LL cells was measured without DFMO by HPLC at 250 uM dose; type: functional, Mus musculus; outline: as §2
[17] = system: U-251; experiment: Compound was tested for accumulation of (50 uM) boronated polyamines in human U251 glioblastoma cells; type: functional; outline: as §4
[18] = target: Nucleic Acid; experiment: as §5; type: nucleic-acid assay, Bos taurus
[19] = system: CHO; experiment: Compound was tested for accumulation in CHO cells by HPLC at 50 uM dose; type: functional, Cricetulus griseus; outline: as §1
[20] = system: CHO-MG; experiment: Compound was tested for accumulation in CHO-MG cells by HPLC at 50 uM dose; type: functional, Cricetulus griseus; outline: as §1
[21] = system: 3LL cell line; experiment: spermine levels in 3LL cells after the treatment of 250 uM of Compound; type: functional, cell-based; conditions: Mus musculus; outline: as §3
[22] = system: 3LL cell line; experiment: accumulation of compound in 3LL cells was measured with DFMO by HPLC at 10 uM dose; type: functional, Mus musculus; outline: as §2
[23] = system: 3LL cell line; experiment: putrescine levels in 3LL cells after the treatment of 250 uM of Compound; type: functional, cell-based; conditions: Mus musculus; outline: as §3
[24] = Compound was tested for accumulation of (50 uM) boronated polyamines in rat C6 glioblastoma cells incubated with 5 mM DFMO; type: functional; outline: as §4
[25] = system: 3LL cell line; experiment: accumulation of compound in 3LL cells was measured without DFMO by HPLC at 10 uM dose; type: functional, Mus musculus; outline: as §2
[26] = system: 3LL cell line; experiment: spermidine levels in 3LL cells after the treatment of 250 uM of Compound; type: functional, cell-based; conditions: Mus musculus; outline: as §3
[27] = Compound was tested for accumulation of (50 uM) boronated polyamines in murine B16 melanoma cells ncubated with 5 mM DFMO; type: functional; outline: as §4
[28] = system: U-251; experiment: Compound was tested for accumulation of (50 uM) boronated polyamines in human U251 glioblastoma cells incubated with 5 mM DFMO; type: functional; outline: as §4
[29] = system: 3LL cell line; experiment: accumulation of compound in 3LL cells was measured with DFMO by HPLC at 1 uM dose; type: functional, Mus musculus; outline: as §2
[30] = system: CHO; experiment: Compound was tested for accumulation in CHO cells by HPLC at 10 uM dose; type: functional, Cricetulus griseus; outline: as §1
[31] = system: 3LL cell line; experiment: spermine levels in 3LL cells after the treatment of 1 uM of Compound; type: functional, cell-based; conditions: Mus musculus; outline: as §3
[32] = system: 3LL cell line; experiment: accumulation of compound in 3LL cells was measured without DFMO by HPLC at 1 uM dose; type: functional, Mus musculus; outline: as §2

Row | Compound | IC50 [18] | Activity [2] | Activity [3] | IC50 [4] | Level (nM (mg of protein)-1) [6] | Accumulation [7] | IC50 [9] | Activity [11] | IC50 [12] | Activity [13] | Level (nM (mg of protein)-1) [14] | Accumulation [17] | Accumulation [19] | Accumulation [20] | Activity [10] | Activity [25] | also measured
1 | CC1(C)COB(c2ccc(CN(CCCN)CCCCN)cc2)OC1.Cl | – | 0.98 nM (mg of protein)-1 | 2.6 nmol/mg protein | > 1000 µM | 8.92 | 0.92 nM (mg of protein)-1 and 0.45 nM (mg of protein)-1 | > 1000 µM | 1.83 nM (mg of protein)-1 | > 10 µM | 3.46 nM (mg of protein)-1 | 7.4 | 2.12 nM (mg of protein)-1 and 1.79 nM (mg of protein)-1 | – | – | – | – | Accumulation [1]: 5.05 nM (mg of protein)-1; Activity [5]: 2.55 nM (mg of protein)-1; IC50 [8]: 102 µM; Accumulation [10]: 2.92 nM (mg of protein)-1 and 2.5 nM (mg of protein)-1; Accumulation [15]: 3.84 nM (mg of protein)-1; Activity [16]: 3.35 nM (mg of protein)-1
2 | Cl.NCCCCNCCCNCc1ccc(B(O)O)cc1 | 37 µM | 4.18 nM (mg of protein)-1 | – | 824 µM | 0.14 | 4.75 nM (mg of protein)-1 and 9.26 nM (mg of protein)-1 | 400 µM | 5.68 nM (mg of protein)-1 | > 1 µM | 2.7 nM (mg of protein)-1 | 7.25 | 1.65 nM (mg of protein)-1 | 4.78 nM (mg of protein)-1 | – | 1.63 nM (mg of protein)-1 | – | Drug [3]: 2.01 nM (mg of protein)-1
3 | Cl.NCCCCNCc1ccc(B(O)O)cc1 | 1380 µM | 8.44 nM (mg of protein)-1 | 1.32 nmol/mg protein | > 1000 µM | 1.07 | 5.77 nM (mg of protein)-1 | > 1000 µM | 6.73 nM (mg of protein)-1 | > 50 µM | 1.29 nM (mg of protein)-1 | 7.52 | 0.21 nM (mg of protein)-1 | 5.76 nM (mg of protein)-1 | 0.51 nM (mg of protein)-1 | 0.09 nM (mg of protein)-1 | 0.52 nM (mg of protein)-1 | Level (nM (mg of protein)-1) [21]: 7.66; Activity [22]: 3.37 nM (mg of protein)-1; Level (nM (mg of protein)-1) [23]: 1.31; Accumulation [24]: 0.41 nM (mg of protein)-1; Level (nM (mg of protein)-1) [26]: 2.28; Accumulation [27]: 20.41 nM (mg of protein)-1; Accumulation [28]: 0.22 nM (mg of protein)-1
4 | Cl.NCCCCNCc1ccccc1 | 3110 µM | 1.03 nM (mg of protein)-1 | 0.34 nmol/mg protein | 993 µM | 0.89 | – | 604 µM | – | > 50 µM | – | 5.79 | – | 0.4 nM (mg of protein)-1 | 0.1 nM (mg of protein)-1 | – | – | –

Continued, in another order:

Row | IC50 [18] | Compound | Activity [2] | Activity [3] | IC50 [4] | Level (nM (mg of protein)-1) [6] | Accumulation [7] | IC50 [9] | Activity [11] | IC50 [12] | Activity [13] | Level (nM (mg of protein)-1) [14] | Accumulation [17] | Accumulation [19] | Accumulation [20] | Activity [10] | Activity [25] | also measured
5 | > 3000 µM | Cl.NCCCCNCc1ccc(F)cc1 | 1.31 nM (mg of protein)-1 | 0.55 nmol/mg protein | 568 µM | 0.92 | – | 468 µM | – | > 10 µM | – | 11 | – | 0.9 nM (mg of protein)-1 | 0.45 nM (mg of protein)-1 | – | – | –
6 | 341 µM | Cl.NCCCCNCCCNCc1ccc(F)cc1 | – | – | 4.7 µM | – | – | 2.3 µM | – | 0.5 µM | – | – | – | – | – | – | 12.87 nM (mg of protein)-1 | Activity [29]: 12.19 nM (mg of protein)-1; Accumulation [30]: 9.4 nM (mg of protein)-1; Level (nM (mg of protein)-1) [31]: 8.25; Activity [32]: 5.51 nM (mg of protein)-1
